The values that follow come from ChEMBL document CHEMBL1125539 (J Med Chem, 1992).

Experiment [1] can be described thus: Growth inhibition of aerobic chinese hamster ovary fibroblast AA8 cell line using an exposure time of 18 hours. The format is functional, cell-based. As to conditions: Cricetulus griseus, CHO-AA8, 18 h. In short, it runs like this:
(§1)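 Log-phase CHO monolayers in 96-well trays seeded at 200 (AA8; text prints "A48") or 300 (UV4) cells/well in Alpha MEM + 10% FCS, grown 24 h, then exposed aerobically 18 h to five 2-fold serial dilutions in duplicate.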

A short description of experiment [2]: Growth inhibition of aerobic chinese hamster ovary fibroblast UV4 cells using an exposure time of 18 hours. As to conditions: Cricetulus griseus, UV4, 18 h. It counts as functional, cell-based. In short, it runs like this: as §1
The species entered for experiment [3] is Cricetulus griseus. As to the kind of experiment: Hypersensitivity factor was defined as the ratio of IC50(AA8) to IC50(UV4). It counts as functional.
Experiment [4] can be described thus: CT10 ratio defined as ratio of CT10 (air) to that of CT10 (nitrogen)). It counts as functional. Put shortly: (§2)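 Magnetically stirred 10-mL suspensions of late-log UV4 cells (10^6/mL), gassed continuously with 5% CO2 in air or N2. Cells and drug in medium pre-equilibrated 60 min under that gas before mixing. Samples removed periodically up to 8 h for clonogenic survival. CT10 = concentration (μM) × time (h) for 10% survival; ratio = CT10(air)/CT10(N2), using concentrations giving similar kill rates.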

Experiment [5] can be described thus: Hypoxic selectivity was measured as product of concentration and exposure time needed to reduce cell survival to 10% of control using UV4 cells at 10e6 /mL in the clonogenic assay. It counts as functional, Cricetulus griseus. In short, it runs like this: as §2

Each structure is given as a SMILES string. Some results are limits rather than exact numbers.

The term IC50 denotes the concentration at which inhibition is half-maximal. Read a low IC50 as higher potency. On to `CN(C)CCNC(=O)c1cccc(N(CCCl)CCCl)c1`, for which the IC50 in experiment [1] is 11 µM; in experiment [2], 0.27 µM. The HF in experiment [3] was 44.
For `O=[N+]([O-])c1ccc(N(CCO)CCO)c([N+](=O)[O-])c1`, the IC50 in experiment [1] amounted to 295 µM; in experiment [2], 280 µM. Also, in experiment [3], the HF is 0.9.
On to `CN(C)CCNC(=O)c1cc([N+](=O)[O-])ccc1N(CCCl)CCCl`, for which the IC50 stood at 208 µM in experiment [1] and 5.7 µM in experiment [2]. Besides, the CT10 ratio in experiment [4] turned out to be 1.5 air/N2. This molecule came in with a CT10 in experiment [5] of 78 µM·h. In addition, the HF in experiment [3] stood at 40.
Regarding `CN(C)CCNC(=O)c1cc(N(CCO)CCO)ccc1[N+](=O)[O-]`, the IC50 was found to be 13200 µM in experiment [1] and 8000 µM in experiment [2]. Further, the CT10 ratio in experiment [4] was determined as 0.95 air/N2. The molecule also showed a CT10 in experiment [5] of 11300 µM·h. The HF in experiment [3] came to 1.6.
With `O=C(c1cc(N(CCO)CCO)c([N+](=O)[O-])cc1[N+](=O)[O-])N1CCOCC1`, the IC50 in experiment [1] came out at 2950 µM; in experiment [2], 2600 µM. Further, the HF in experiment [3] was 1.1.
On to `NC(=O)c1cc(N(CCO)CCO)c([N+](=O)[O-])cc1[N+](=O)[O-]`, for which the values for the IC50 in experiment [1] and in experiment [2] were 6200 µM and 5900 µM, respectively. The same molecule showed a CT10 in experiment [5] above 35000 µM·h. Further, the HF in experiment [3] is 1.1.
With `O=C(c1cc(N2CC2)c([N+](=O)[O-])cc1[N+](=O)[O-])N1CCOCC1`, the figures for the IC50 in experiment [1] and in experiment [2] were 690 µM and 2.7 µM, respectively. The CT10 ratio in experiment [4] worked out at 1.7 air/N2. This molecule returned a CT10 in experiment [5] of 50 µM·h. For the same molecule, the HF in experiment [3] worked out at 330.
`O=C(c1cc(N(CCCl)CCCl)ccc1[N+](=O)[O-])N1CCOCC1`: the IC50 in experiment [1] was 243 µM; in experiment [2] it was 15 µM. Besides, the CT10 ratio in experiment [4] is 1 air/N2. Besides, the CT10 in experiment [5] was found to be 450 µM·h. Besides, the HF in experiment [3] is 19.
For `O=[N+]([O-])c1ccc(N(CCO)CCO)cc1`, the IC50 in experiment [1] stood at 3200 µM; in experiment [2] it was 2950 µM. Further, in experiment [3], the HF is 1.1.
With `CN(C)CCNC(=O)c1cc(N(CCO)CCO)c([N+](=O)[O-])cc1[N+](=O)[O-]`, the IC50 in experiment [1] came out at 4110 µM; in experiment [2] it was 3100 µM. Also, the HF in experiment [3] stood at 1.4.
On to `CN(C)CCNC(=O)c1cc(N(CCCl)CCCl)c([N+](=O)[O-])cc1[N+](=O)[O-]`, for which the IC50 in experiment [1] is 260 µM; in experiment [2], 68 µM. Moreover, in experiment [4], the CT10 ratio amounted to 70 air/N2. Further, the CT10 in experiment [5] was 1080 µM·h. Also, the HF in experiment [3] worked out at 4.2.
For `CN(C)CCNC(=O)c1cc(N(CCCl)CCCl)ccc1[N+](=O)[O-]`, in that order: 1140 µM, 72 µM, 2.3 air/N2, 465 µM·h and 12.
Regarding `O=C(c1cc([N+](=O)[O-])ccc1N(CCCl)CCCl)N1CCOCC1`, the IC50 in experiment [1] is above 500 µM; in experiment [2], 68 µM. The CT10 ratio in experiment [4] worked out at 1.15 air/N2. This molecule gave a CT10 in experiment [5] of 2325 µM·h. Moreover, in experiment [3], the HF is above 7.
For the molecule `CN(C)CCNC(=O)c1cc([N+](=O)[O-])ccc1N(CCO)CCO`, the IC50 in experiment [1] amounted to 6700 µM; in experiment [2], 4000 µM. Moreover, in experiment [3], the HF was determined as 1.1.
The matching figures for `O=C(c1cc(N(CCO)CCO)ccc1[N+](=O)[O-])N1CCOCC1`: 11200 µM, 9200 µM and 1.
As for `NC(=O)c1cc(N(CCCl)CCCl)c([N+](=O)[O-])cc1[N+](=O)[O-]`, the IC50 in experiment [1] was 470 µM; in experiment [2] it was 108 µM. Further, in experiment [4], the CT10 ratio is 60 air/N2. In experiment [5], this molecule had a CT10 of 2700 µM·h. Also, in experiment [3], the HF was 6.8.
With `NC(=O)c1cc(N2CC2)c([N+](=O)[O-])cc1[N+](=O)[O-]` [TRETAZICAR], the IC50 turned out to be 560 µM in experiment [1] and 11.7 µM in experiment [2]. Besides, in experiment [4], the CT10 ratio is 3.6 air/N2. Also, in experiment [3], the HF was found to be 50.
`O=C(c1cc(N(CCCl)CCCl)c([N+](=O)[O-])cc1[N+](=O)[O-])N1CCOCC1`: the IC50 in experiment [1] is 260 µM; in experiment [2], 12 µM. Further, in experiment [4], the CT10 ratio was determined as 1.3 air/N2. This molecule registered a CT10 in experiment [5] of 156 µM·h. Also, in experiment [3], the HF stood at 23.
As for `O=C(c1cc([N+](=O)[O-])ccc1N(CCO)CCO)N1CCOCC1`, the IC50 in experiment [1] was 10400 µM; in experiment [2], 8400 µM. For the same molecule, in experiment [3], the HF is 1.3.
